Results on 5 compounds are retold here after ChEMBL document CHEMBL1152709, “Tricyclic HIV integrase inhibitors: VI. SAR studies of 'benzyl flipped' C3-substituted pyrroloquinolines” (Bioorg Med Chem Lett, 2009).

For data set [1], the system named is Human immunodeficiency virus 1. The data set can be described thus: Antiviral activity against HIV1 3B infected in human MT2 cells after 5 days by cell-titer assay in presence of 10% FBS. In kind it is functional, organism-based. The conditions noted are these: Human immunodeficiency virus 1, 3B, MT2, 120 h. The method in brief:
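MT-2 cells infected with HIV-1 IIIB (m.o.i. 0.01, 3 h), then about 1.5 × 10⁴ cells per well added to 9 concentrations of 5-fold serially diluted drug in triplicate, in culture medium with 10% FBS. Incubated 5 days at 37 °C. Viability read by CellTiter-Glo chemiluminescence after 10 min lysis at room temperature. Values are means of at least two experiments.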

Data set [2] has as its target Human immunodeficiency virus type 1 integrase (Human immunodeficiency virus 1, UniProt Q7ZJM1). The data set can be described thus: Inhibition of HIV1 HXB2 integrase strand transfer activity by microtiter assay. The method in brief:
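Strand transfer measured in a microtiter format using DIG-tagged target DNA, detected with anti-DIG antibody–horseradish peroxidase conjugate. IC50 reported in nM as the mean of at least two experiments.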

The nature of data set [3]: Oral bioavailability in dog at pH 2.2. In kind it is ADME, organism-based, Canis lupus familiaris. The conditions noted are these: in vivo. In outline: (§1)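 Oral dosing of parent compound as a solution in EtOH, PG, PEG400 and citric acid at pH 2.2, alongside an i.v. group (pH 3.3). F (%) was calculated from p.o. versus i.v. AUC. Values are the mean of three animals per study.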

Data set [4] is described as follows: Clearance in iv dosed rat at pH 3.3. The format is ADME, organism-based. The conditions noted are these: in vivo. In outline:
(§2)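 Parent compound given i.v. as a solution in EtOH, PG, PEG400 and citric acid at pH 3.3. Total body clearance and T½ were derived from the i.v. group. Values are the mean of three animals per study.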

The nature of data set [5]: Clearance in iv dosed dog at pH 3.3. The format is ADME, organism-based, Canis lupus familiaris. Particulars: in vivo. In outline:
as §2

The subject of data set [6] is Human immunodeficiency virus 1. The data set can be described thus: Antiviral activity against HIV1 3B infected in human MT2 cells after 5 days by cell-titer method in presence of human serum albumin and alpha1-acid glycoprotein. The format is functional, organism-based. The conditions noted are these: Human immunodeficiency virus 1, 3B, MT2, 120 h. The method in brief: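 Same MT-2/HIV-1 IIIB assay (m.o.i. 0.01, 5 days at 37 °C, CellTiter-Glo read-out), run in 10% FBS with or without HSA (35 mg/ml) or α1-AGP (1.5 mg/ml). The combined-protein (serum-adjusted) EC₅₀ was calculated from the EC₅₀ values with each protein alone, using an equation derived from competitive binding assumptions.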

A short description of data set [7]: Half life in iv dosed dog at pH 3.3. The format is ADME, organism-based, Canis lupus familiaris. Particulars: in vivo. In outline: as §2
Data set [8] can be described thus: Half life in iv dosed rat at pH 3.3. In kind it is ADME, organism-based. The conditions noted are these: in vivo. The method in brief: as §2
Data set [9] in a line: Oral bioavailability in rat at pH 2.2. In kind it is ADME, organism-based. Particulars: in vivo. The method in brief:
as §1

Chain of Human immunodeficiency virus type 1 integrase (Q7ZJM1 whole entry): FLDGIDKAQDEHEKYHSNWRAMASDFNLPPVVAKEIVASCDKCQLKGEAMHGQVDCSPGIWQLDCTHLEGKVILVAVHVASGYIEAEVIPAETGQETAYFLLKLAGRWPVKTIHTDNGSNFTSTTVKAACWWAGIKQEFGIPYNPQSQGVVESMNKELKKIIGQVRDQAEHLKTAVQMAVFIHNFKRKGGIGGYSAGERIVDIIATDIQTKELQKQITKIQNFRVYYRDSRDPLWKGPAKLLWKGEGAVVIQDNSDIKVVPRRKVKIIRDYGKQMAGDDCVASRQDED

For `COc1c2c(c(O)c3ncc(Cc4ccc(F)cc4)cc13)C(=O)N(Cc1ccc(F)cc1)C2`, in data set [1], the EC50 turned out to be 0.105 µM. In [2], this compound came in with an IC50 of 0.6 µM.
For `CN1Cc2c(c(O)c3ncc(Cc4ccc(F)cc4)cc3c2N(C)S(C)(=O)=O)C1=O`, the EC50 was 0.002 µM in [1] and 0.007 µM in data set [6]. For the same compound, the bioavailability stood at 47% in data set [3] and 12% in data set [9]. Moreover, the results for the clearance in data set [4] and in [5] were 8.17 mL/min/kg and 2.17 mL/min/kg, respectively. For the same compound, in data set [2], the 50% inhibitory concentration (IC50) was 0.08 µM. For the same compound, the half-life in data set [7] is 4.4 h; in [8], 0.4 h.
On to `COc1c2c(c(O)c3ncc(Cc4ccc(F)cc4)cc13)C(=O)N(C)C2`, for which, in [1], the EC50 was found to be 0.02 µM. In [2], this compound gave an IC50 of 0.1 µM.
Regarding `COc1c2c(c(O)c3ncc(Cc4ccc(F)cc4)cc13)C(=O)NC2`, the EC50 came to 0.016 µM in data set [1] and 0.027 µM in data set [6]. In addition, in [2], the IC50 stood at 0.014 µM.
Regarding `CN1Cc2c(c(O)c3ncc(Cc4ccc(F)c(Cl)c4)cc3c2N(C)S(C)(=O)=O)C1=O`, the results for the EC50 in [1] and in [6] were 0.0011 µM and 0.035 µM, respectively. The bioavailability was 60% in data set [3] and 11% in [9]. Besides, the values for the clearance in [4] and in data set [5] were 3.67 mL/min/kg and 2 mL/min/kg, respectively. Further, in [2], the IC50 is 0.265 µM. The half-life was 8.8 h in [7] and 1.7 h in data set [8].
